From ChEMBL document CHEMBL2029236, “Tubulin binding, protein-bound conformation in solution, and antimitotic cellular profiling of noscapine and its derivatives” (J Med Chem, 2012)
pIC50: −log10 of the molar value. The source made the active and inactive calls. The rule behind the calls is not given here.

Legend:
[1] = tested on: SMMC-7721; experiment: Antiproliferative activity against human SMMC7721 after 72 hrs by CellTiter Glo assay; type: functional, cell-based; conditions: SMMC-7721, 72 h
How it was run: (§1)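 Cell viability assay in hepatocellular carcinoma cell lines; IC50 values derived from concentration–response data and reported in nM.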

[2] = Antiproliferative activity against human MHCC97H after 72 hrs by CellTiter Glo assay; type: functional; how it was run: as §1
[3] = Cell cycle arrest in human PLC/PRF/5 cells assessed as accumulation at G1 phase after 24 hrs by FACS analysis (reference value: 66.8%); type: functional, cell-based
[4] = Antiproliferative activity against human PLC/PRF/5 cells; type: functional, cell-based; how it was run: as §1
[5] = tested on: Huh-7; experiment: Antiproliferative activity against human HuH7 after 72 hrs by CellTiter Glo assay; type: functional, cell-based; conditions: Huh-7, 72 h; how it was run: as §1
[6] = Cell cycle arrest in human PLC/PRF/5 cells assessed as accumulation at sub-G1 phase after 24 hrs by FACS analysis (reference value: 1.4%); type: functional, cell-based
[7] = tested on: SNU-398; experiment: Cell cycle arrest in human SNU398 cells assessed as accumulation at G2 phase after 24 hrs by FACS analysis (reference value: 38.2%); type: functional
[8] = tested on: SNU-398; experiment: Cell cycle arrest in human SNU398 cells assessed as accumulation at sub-G1 phase after 24 hrs by FACS analysis (reference value: 1.2%); type: functional
[9] = tested on: HepG2; experiment: Antiproliferative activity against human HepG2 after 72 hrs by CellTiter Glo assay; type: functional, cell-based; conditions: HepG2, 72 h; how it was run: as §1
[10] = tested on: SNU-398; experiment: Antiproliferative activity against human SNU398 after 72 hrs by CellTiter Glo assay; type: functional, cell-based; conditions: SNU-398, 72 h; how it was run: as §1
[11] = tested on: SNU-475; experiment: Antiproliferative activity against human SNU475 after 72 hrs by CellTiter Glo assay; type: functional, cell-based; conditions: SNU-475, 72 h; how it was run: as §1
[12] = tested on: SNU-423; experiment: Antiproliferative activity against human SNU423 after 72 hrs by CellTiter Glo assay; type: functional, cell-based; conditions: SNU-423, 72 h; how it was run: as §1
[13] = tested on: SNU-398; experiment: Antiproliferative activity against human SNU398 cells; type: functional, cell-based; how it was run: as §1
[14] = tested on: SNU-398; experiment: Cell cycle arrest in human SNU398 cells assessed as accumulation at G1 phase after 24 hrs by FACS analysis (reference value: 55.8%); type: functional
[15] = tested on: SNU-449; experiment: Antiproliferative activity against human SNU449 after 72 hrs by CellTiter Glo assay; type: functional, cell-based; conditions: SNU-449, 72 h; how it was run: as §1
[16] = Antiproliferative activity against human JHH4 after 72 hrs by CellTiter Glo assay; type: functional; how it was run: as §1
[17] = Antiproliferative activity against human SNU182 after 72 hrs by CellTiter Glo assay; type: functional, cell-based; conditions: SNU-182, 72 h; how it was run: as §1
[18] = tested on: Bel-7402; experiment: Antiproliferative activity against human Bel7402 after 72 hrs by CellTiter Glo assay; type: functional, cell-based; conditions: Bel-7402, 72 h; how it was run: as §1
[19] = Antiproliferative activity against human PLC/PRF/5 after 72 hrs by CellTiter Glo assay; type: functional; conditions: PLC-PRF-5, 72 h; how it was run: as §1
[20] = Antiproliferative activity against human JHH2 after 72 hrs by CellTiter Glo assay; type: functional; how it was run: as §1
[21] = Antiproliferative activity against human Hep3B after 72 hrs by CellTiter Glo assay; type: functional, Hep 3B2; how it was run: as §1
[22] = tested on: SNU-387; experiment: Antiproliferative activity against human SNU387 after 72 hrs by CellTiter Glo assay; type: functional, cell-based; conditions: SNU-387, 72 h; how it was run: as §1
[23] = Cell cycle arrest in human PLC/PRF/5 cells assessed as accumulation at G2 phase after 24 hrs by FACS analysis (reference value: 26.1%); type: functional, cell-based
[24] = organism: Bos taurus; experiment: Binding affinity to calf brain tubulin alpha/beta heterodimer assessed as increase in proton signal at […] by STD NMR analysis
How it was run: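 STD NMR with freshly prepared tubulin α/β heterodimer. Ligand:protein molar ratio 30:1 ([…], […]). Read-out: enhancement of ligand proton signals in STD spectra versus an off-resonance reference spectrum acquired without protein irradiation.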

[25] = Cell cycle arrest in human PLC/PRF/5 cells assessed as accumulation at sub-G1 phase at 2 uM after 24 hrs by FACS analysis (reference value: 1.4%); type: functional, cell-based
[26] = tested on: SNU-398; experiment: Cell cycle arrest in human SNU398 cells assessed as accumulation at G1 phase at 2 uM after 24 hrs by FACS analysis (reference value: 55.8%); type: functional
[27] = tested on: SNU-398; experiment: Cell cycle arrest in human SNU398 cells assessed as accumulation at sub-G1 phase at 2 uM after 24 hrs by FACS analysis (reference value: 1.2%); type: functional
[28] = tested on: SNU-398; experiment: Cell cycle arrest in human SNU398 cells assessed as accumulation at G2 phase at 2 uM after 24 hrs by FACS analysis (reference value: 38.2%); type: functional
[29] = organism: Bos taurus; experiment: Binding affinity to calf brain tubulin assessed as increase in fluorescence at 10 uM by fluorometry relative to control
How it was run: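 Fluorescence emission spectra of 10 μM ligand with and without 10 μM tubulin in 10 mM sodium phosphate, 0.1 mM GTP, pH 7.0, 25 °C. Emission intensity (425 nm maximum) and anisotropy were compared between bound and unbound ligand.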

[30] = Cell cycle arrest in human PLC/PRF/5 cells assessed as accumulation at G1 phase at 2 uM after 24 hrs by FACS analysis (reference value: 66.8%); type: functional, cell-based
[31] = Cell cycle arrest in human PLC/PRF/5 cells assessed as accumulation at G2 phase at 2 uM after 24 hrs by FACS analysis (reference value: 26.1%); type: functional, cell-based
[32] = Antiproliferative activity against human JHH7 after 72 hrs by CellTiter Glo assay; type: functional; how it was run: as §1

Compound	pIC50 [1]	pIC50 [2]	pIC50 [4]	pIC50 [5]	pIC50 [9]	pIC50 [10]	pIC50 [11]	pIC50 [12]	pIC50 [13]	pIC50 [15]	pIC50 [16]	pIC50 [17]	pIC50 [18]	pIC50 [19]	pIC50 [20]	pIC50 [21]	pIC50 [22]	also measured
CC(=O)O[C@@]12CO[C@@H]1C[C@H](O)[C@@]1(C)C(=O)[C@H](O)C3=C(C)[C@@H](OC(=O)[C@H](O)[C@@H](NC(=O)OC(C)(C)C)c4ccccc4)C[C@@](O)([C@@H](OC(=O)c4ccccc4)[C@H]21)C3(C)C.O.O.O [DOCETAXEL]	8.70	7.65	7.92	7.92	< 7.00	7.75	7.69	7.97	7.78	< 7.00	7.85	7.41	8.72	7.78	< 7.00	7.42	8.37	Activity [3]: 11.2%; Activity [6]: 16.8%; Activity [7]: 72.2%; Activity [8]: 9.3%; Activity [14]: 12.7%; Activity [23]: 64.4%
COc1ccc2c(c1OC)C(=O)O[C@@H]2[C@H]1c2c(cc3c(c2OC)OCO3)CCN1C [NOSCAPINE]	< 6.00	< 6.00	< 5.70	< 6.00	< 6.00	< 6.00	< 6.00	< 6.00	< 5.70	< 6.00	< 6.00	< 6.00	< 6.00	< 6.00	< 6.00	< 6.00	< 6.00	inhibition [24]: Active; Activity [25]: 1.5%; Activity [26]: 66%; Activity [27]: 1%; Activity [28]: 30.3%; Activity [29]: inactive; Activity [30]: 65.5%; Activity [31]: 27.1%; pIC50 [32]: < 6.00
